Results as given in ChEMBL document CHEMBL1138286, “Synthesis and biological evaluation of N-(aryl)-2-thiophen-2-ylacetamides series as a new class of antitubercular agents” (2007).
Converted amounts (≈) assume the structure as drawn. The source made the active and inactive calls. The rule behind the calls is not given here.

Key:
Assay type in all cases: functional
[1] = test system: Mycobacterium tuberculosis; experiment: Antibacterial activity against Mycobacterium tuberculosis ATTC 27294 after 5 days by MABA assay; details: for MIC: 120 h
How it was run: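 Microplate Alamar blue assay in Middlebrook 7H9 broth. Compounds serially diluted on the plate to final concentrations of […]. Plates sealed and incubated at 37 °C for 5 days. A 1:1 mix of Alamar blue and 10% Tween 80 was then added and plates incubated 24 h. Blue scored as no growth, pink as growth. MIC is the lowest concentration preventing the blue-to-pink change.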

J774 [2] = experiment: Cytotoxicity against murine J774 cells assessed as cell viability at 0.1 ug/mL after 18 hrs by MTT assay; details: Mus musculus, J774, 18 h; read-out: Activity
How it was run: (§1)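 J774 macrophages plated at 2.5 × 10⁶ cells/mL and held 1 h at 37 °C under 5% CO₂. Non-adherent cells were washed off with RPMI 1640. Adherent cells were exposed in triplicate to compound at 0.1, 1.0, 10.0 or 100 µg/mL, with medium alone as live control and 3% Tween 20 as dead control. After 18 h, MTT was added for 4 h, formazan was dissolved in DMSO, and A540 was read.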

J774 [3] = experiment: Cytotoxicity against murine J774 cells assessed as cell viability at 100 ug/mL after 18 hrs by MTT assay; details: Mus musculus, J774, 18 h; read-out: Activity; how it was run: as §1
J774 [4] = experiment: Cytotoxicity against murine J774 cells assessed as cell viability at 10 ug/mL after 18 hrs by MTT assay; details: Mus musculus, J774, 18 h; read-out: Activity; how it was run: as §1
J774 [5] = experiment: Cytotoxicity against murine J774 cells assessed as cell viability at 1 ug/mL after 18 hrs by MTT assay; details: Mus musculus, J774, 18 h; read-out: Activity; how it was run: as §1

Compound	MIC [1]	Activity [1]	other results
O=C(Cc1cccs1)Nc1ccc(Cl)cc1F	100 µg/mL (≈ 371 µM)		
O=C(Cc1cccs1)Nc1ccc([N+](=O)[O-])cc1	50 µg/mL (≈ 191 µM)		viability at 0.1 µg/mL (J774 [2]): 100%; viability at 100 µg/mL (J774 [3]): 85%; viability at 10 µg/mL (J774 [4]): 100%; viability at 1 µg/mL (J774 [5]): 100%
COc1ccc(OC)c(NC(=O)Cc2cccs2)c1		inactive	
CO[C@H]1/C=C/O[C@@]2(C)Oc3c(C)c(O)c4c(O)c(c(/C=N/N5CCN(C)CC5)c(O)c4c3C2=O)NC(=O)/C(C)=C\C=C\[C@H](C)[C@H](O)[C@@H](C)[C@@H](O)[C@@H](C)[C@H](OC(C)=O)[C@@H]1C [RIFAMPIN]	1 µg/mL (≈ 1.22 µM)		
O=C(Cc1cccs1)Nc1ccc(F)cc1Cl		inactive	
COc1ccc(NC(=O)Cc2cccs2)cc1		inactive	
O=C(Cc1cccs1)Nc1ccccc1C(F)(F)F		inactive	
O=C(Cc1cccs1)Nc1cccc(C(F)(F)F)c1		inactive	
Cc1ccccc1NC(=O)Cc1cccs1	100 µg/mL (≈ 432 µM)		
NNC(=O)c1ccncc1 [ISONIAZID]	0.2 µg/mL (≈ 1.46 µM)		
O=C(Cc1cccs1)Nc1ccc(Br)cc1		inactive	
O=C(Cc1cccs1)Nc1ccccc1	25 µg/mL (≈ 115 µM)		viability at 0.1 µg/mL (J774 [2]): 100%; viability at 100 µg/mL (J774 [3]): 100%; viability at 10 µg/mL (J774 [4]): 100%; viability at 1 µg/mL (J774 [5]): 100%
Cc1cccc(C)c1NC(=O)Cc1cccs1		inactive	
O=C(Cc1cccs1)Nc1ccccc1[N+](=O)[O-]		inactive	
COc1ccccc1NC(=O)Cc1cccs1		inactive	
O=C(Cc1cccs1)Nc1cccc([N+](=O)[O-])c1		inactive	
O=C(Cc1cccs1)Nc1ccc2c(c1)OCO2		inactive	
O=C(Cc1cccs1)Nc1ccc(F)cc1	100 µg/mL (≈ 425 µM)		
COc1cccc(NC(=O)Cc2cccs2)c1	50 µg/mL (≈ 202 µM)		viability at 0.1 µg/mL (J774 [2]): 100%; viability at 100 µg/mL (J774 [3]): 100%; viability at 10 µg/mL (J774 [4]): 100%; viability at 1 µg/mL (J774 [5]): 100%
O=C(Cc1cccs1)Nc1c(Cl)cccc1Cl		inactive	
O=C(Cc1cccs1)Nc1ccc(Cl)cc1	100 µg/mL (≈ 397 µM)		
O=C(Cc1cccs1)Nc1cccc(Cl)c1	50 µg/mL (≈ 199 µM)		viability at 0.1 µg/mL (J774 [2]): 100%; viability at 100 µg/mL (J774 [3]): 100%; viability at 10 µg/mL (J774 [4]): 100%; viability at 1 µg/mL (J774 [5]): 100%
